Screens deposited in PubChem BioAssay by Sanford-Burnham Center for Chemical Genomics.
DNMT1 block: blocks human DNA methyltransferase DNMT1; P26358; DNMT1 molecular beacon, Hinp1I cleavage, fluorescence; inhibition (reported as % activation of signal), % at 10 µM; actives 0.83% (n = 360,000); AID 588458; in the data active = inhibition above about 50%
Scp1 inh: inhibitors of human Scp-1 phosphatase. Q9GZU7. actives 0.88% (n = 340,000). inhibition, % at 20 µM. Recombinant Scp1, phosphopeptide, malachite green phosphate absorbance;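 active = inhibition above about 50% at 20 µM, limit read from the data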;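 also: plate controls were DMSO wells with enzyme for no effect and wells lacking enzyme for full effect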
Target sequence (Q9GZU7 76-261 limits assumed): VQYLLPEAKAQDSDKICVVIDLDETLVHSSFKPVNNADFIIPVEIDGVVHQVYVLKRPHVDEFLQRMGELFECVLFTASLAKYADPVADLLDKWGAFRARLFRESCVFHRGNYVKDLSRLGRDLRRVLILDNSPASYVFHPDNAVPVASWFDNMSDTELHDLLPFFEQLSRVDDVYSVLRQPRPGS
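Test system – truncated SCP-1 phosphatase (76-261aa) · Reagent – Phosphorylated 17-residue peptide substrate · Incubation – 45 min room-temperature reaction, 5 min colour, 30 min stabiliser · Detection – colorimetric phosphate reagent with accelerator and stabiliser, absorbance at 630 nm · Measure – % inhibition at 20 µM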
LMPTP block: blocks human LMPTP phosphatase | inhibition, % at 20 µM | actives 0.22% (n = 360,000) | recombinant LMPTP-A, OMFP fluorogenic substrate, fluorescence intensity | P24666;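 active = compounds that cut the enzyme signal by at least half of the control window in the single-dose screen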;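 also: plate controls were DMSO wells with enzyme plus substrate for no effect and substrate without enzyme for full effect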
Target sequence (P24666 whole entry, looked up): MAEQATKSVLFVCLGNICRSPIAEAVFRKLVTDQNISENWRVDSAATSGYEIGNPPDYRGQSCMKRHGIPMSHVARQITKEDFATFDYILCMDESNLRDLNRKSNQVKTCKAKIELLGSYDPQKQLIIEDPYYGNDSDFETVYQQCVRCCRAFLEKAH
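Test system: LMPTP-A phosphatase enzyme. Amount: LMPTP-A at 0.625 nM final in the reaction. Reagent: OMFP substrate, 400 µM final. Times: 50 min at room temperature. Signal: endpoint fluorescence intensity from OMFP dephosphorylation. Read-out basis: % inhibition. Benchmarks: no-enzyme and uninhibited controls.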
NadD block: blocks S. aureus nicotinate mononucleotide adenylyltransferase; actives 0.78% (n = 360,000); inhibition, % at 20 µM; purified NadD enzyme, colorimetric absorbance read-out; in the data active = inhibition above about 26%
STEP block: STEP (human) phosphatase inhibition; P54829; recombinant STEP, OMFP fluorogenic substrate, fluorescence; inhibition, % at 20 µM; actives 0.25% (n = 360,000); AID 588621;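 active = inhibition at 20 µM, scaled per plate between control wells, above about 37%, limit read from the data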;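 also: 0% = DMSO with enzyme and substrate and 100% = substrate only without enzyme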
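Also added – OMFP at 25 µM · Test system – STEP tyrosine phosphatase · Technique – FITC-channel fluorescence of OMFP product · Schedule – 20 min at room temperature, dark · Evaluation – control-normalized % inhibition with plate pattern correction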
SUMO1 PPI mod: modulators of human SUMO1-mediated protein-protein interactions. P63165. SUMO1 binding to a labelled peptide, TR-FRET, 1 h. actives 0.33% (n = 360,000). inhibition, % at 20 µM; in the data active = inhibition above about 37%
Target sequence (P63165 whole entry, looked up): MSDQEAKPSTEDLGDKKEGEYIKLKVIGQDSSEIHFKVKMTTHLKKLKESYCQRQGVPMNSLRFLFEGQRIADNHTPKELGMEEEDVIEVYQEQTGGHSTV
NadD inh conf: confirmation of Staphylococcus aureus NadD inhibitors | inhibition, % at 20 µM | shares compounds with NadD block | AID 624309 | purified S. aureus NadD, colorimetric enzyme assay | actives 13% (n = 2,000); in the data active = inhibition mostly above about 42%, no sharp cut-off; inactive = mostly below about 42%
An asterisk follows results filed as active; x = no result shown. Rows were chosen to be rich in hits. Some 2.4% of all compounds tested hit in one or more screens of this group.

SMILES | DNMT1 block | Scp1 inh | LMPTP block | NadD block | STEP block | SUMO1 PPI mod | NadD inh conf
CC(=O)c1sc(NC(=O)C2CCN(c3ncnc4sc(C)c(C)c34)CC2)nc1-c1ccccc1 | -18.8 | 13.1 | 1.6 | 1.4 | -3.2 | -14.8 | x
COC(=O)CCCC1=CC2=CC(=O)C(C)(OC(=O)c3cccs3)C(=O)C2=CN1Cc1ccccc1 (stereo unspecified) | -16.2 | 9.3 | 8.7 | 8.3 | 1.7 | -19.2 | x
CC(=O)c1c(C(C)=O)c(C)n(Cc2ccc3c(c2)OCO3)c1C | -6.8 | 2.5 | 0.4 | 5.6 | 0.6 | 1.8 | x
COC(=O)c1ccc(COc2ccccc2/C=N/Nc2cccc(C(=O)O)c2)cc1 | 0.6 | -5.4 | 2.2 | 18.6 | -1.2 | 14.9 | x
C=CCOc1ccc(C2/C(=C(\O)c3ccc4c(c3)OCCO4)C(=O)C(=O)N2CCCN2CCOCC2)cc1 (stereo unspecified) | 8.2 | -1.1 | 15.8 | 44.0* | 0.1 | 5.6 | 29.5
CC(C)C(=O)NC(c1cccs1)c1cc([N+](=O)[O-])c2cccnc2c1O (stereo unspecified) | -13.7 | -30.4 | 12.8 | 9.4 | 4.8 | -15.7 | x
C=CCn1c(SCC(=O)Nc2ccccc2C)nnc1-c1ccncc1 | 0.3 | 2.9 | 0.5 | 48.7* | 2.1 | 2.3 | 6.3
CCOc1ccccc1NC(=O)C(OC(=O)c1ccc(NC(=O)CC#N)cc1)c1ccccc1 (stereo unspecified) | -15.3 | -9.0 | 3.8 | 28.0* | 1.5 | 5.5 | 42.8
CC(C)Nc1nc(-c2ccccc2F)c2sc(-c3ccccc3)cc2n1 | -9.2 | x | 3.8 | 4.4 | -1.0 | -4.0 | x
O=C(Nc1cccc(Br)c1)c1ccccc1-c1ccccc1 | -3.2 | -10.5 | 2.4 | -5.5 | 2.7 | 0.1 | x
O=S(=O)(c1ccc2c(c1)C(=NO)c1cc(S(=O)(=O)N3CCCCC3)ccc1-2)N1CCCCC1 | -1.3 | -1.3 | 2.7 | 33.9* | 3.5 | -1.2 | 7.5
O=C1N[C@@H](Cc2ccccc2)C(=O)N2[C@H]1C[C@]1([C@]34C[C@H]5C(=O)N[C@@H](Cc6ccccc6)C(=O)N5[C@H]3N(S(=O)(=O)c3ccccc3)c3ccccc34)c3ccccc3N(S(=O)(=O)c3ccccc3)[C@H]21 | 15.8 | -4.4 | 3.1 | 38.4* | -0.9 | 8.0 | 45.4
N#CCSc1nc2ccc(N3CCCCC3)cc2c(=O)n1Cc1ccccc1 | -2.5 | -5.2 | 2.3 | 41.1* | 1.0 | 3.8 | 5.5
COc1ccc(COc2cc(-c3cccc(OC)c3)nc3ccc(NC(=O)c4ccc(Cl)cc4)cc23)cc1 | -2.5 | 9.2 | 6.9 | 59.1* | 6.0 | -0.9 | 10.6
CC(C)C[C@@H](CN1CCC[C@H]1CN1C(=O)C(=O)NC[C@@H]1Cc1ccccc1)N1C[C@H](Cc2ccccc2)N(CC2CCCCC2)C(=O)C1=O | x | x | 2.2 | 33.2* | x | 4.4 | 29.4
N#C/C=C1\n2c(nc3ccccc32)OC12CCCCC2 | -6.4 | -2.0 | -0.7 | 2.4 | 1.0 | -0.2 | x
O=C(NCc1ccccc1)c1ccc2nc(-c3ccco3)c(-c3ccco3)nc2c1 | 101.5* | 84.2* | 75.0* | 45.4* | 8.7 | 41.3* | 7.3
O=C(CSc1nc(=O)n2ccccc2n1)N1N=C(c2cccs2)CC1c1ccc(F)cc1 (stereo unspecified) | -1.2 | -2.0 | 2.6 | 12.8 | 1.1 | -12.4 | x
COc1cccc(NC(=O)C2CCCN2C(=O)Nc2ccccc2F)c1 (stereo unspecified) | -5.0 | -8.0 | -0.7 | 2.0 | -8.7 | -0.7 | x
COc1ccccc1N1CCN(CCCNc2cc(=O)n(C)c(=O)n2C)CC1 | -4.0 | x | -2.0 | -3.4 | -1.5 | 4.0 | x
COc1cc2oc(=O)cc(CN3CCN(c4ccc(Cl)c(Cl)c4)CC3)c2cc1Cl | 4.8 | x | 1.1 | 38.9* | 2.1 | -4.6 | 13.1
Oc1ccc(C[C@@H](CN2CCCC2CN2C(=S)NC[C@@H]2Cc2ccccc2)N2C[C@H](Cc3ccccc3)N(CC3CCCCC3)C2=S)cc1 (stereo partly specified) | x | x | 2.5 | 43.9* | x | 2.5 | 12.6
O=C(N/N=C/c1ccc([N+](=O)[O-])o1)c1cn(-c2ccccc2)nc1-c1ccccc1 | 32.4 | -3.1 | 1.2 | 30.6* | -1.0 | 6.4 | 19.1
O=C(NC1CCCCC1)C(c1ccc(F)cc1)N(Cc1ccccc1)C(=O)CN1C(=O)c2ccccc2S1(=O)=O (stereo unspecified) | 35.1 | 6.6 | 2.1 | 16.5 | -0.8 | -1.0 | x
CC(C)(C)c1ccc(C(=O)N2CCNC(=O)C2CC(=O)Nc2ccc(F)cc2)cc1 (stereo unspecified) | 1.2 | 2.4 | -0.7 | -5.3 | -0.6 | -1.8 | x
SMILES | DNMT1 block | Scp1 inh | LMPTP block | NadD block | STEP block | SUMO1 PPI mod | NadD inh conf
C/C(=N/OCc1ccc(Br)cc1)c1ccccn1 | 6.8 | -5.6 | -0.2 | 2.5 | 0.5 | -2.6 | x
CC(C)[C@H](NC(=O)c1ccc(Cl)c([N+](=O)[O-])c1)C(=O)O | 0.5 | -8.4 | -1.4 | -1.8 | -1.4 | -13.1 | x
CN(CC/C=C1/c2ccccc2CSc2ccccc21)CCCO | -1.1 | -8.3 | -1.7 | -9.3 | -2.3 | -3.5 | x
Cc1ccc(C(=O)NCCn2c(N)c(C#N)c3nc4ccccc4nc32)cc1 | -14.1 | -4.9 | 1.0 | 0.6 | 1.5 | 32.0 | x
Cc1ccc(NCc2nnc(SCC(=O)c3ccccc3)n2Cc2ccco2)c(C)c1 | 5.7 | 16.5 | 3.6 | 25.4* | 2.3 | 4.9 | 56.9*
CCCc1nc2oc3ccccc3c(=O)c2c(=O)n1-c1ccc(C)cc1 | 8.6 | -7.9 | -1.8 | 2.9 | 2.3 | 5.6 | x
O=C(N/N=C/c1ccc([N+](=O)[O-])o1)c1cn(-c2ccccc2)nc1-c1ccc(Cl)cc1 | 50.1* | -2.8 | -0.3 | 35.5* | 2.1 | 7.9 | 0.8
CCN(CC)c1ccc(Nc2nc(N3CCOCC3)c3ccccc3n2)cc1 | -8.8 | -7.0 | 8.0 | -7.4 | 5.2 | -0.3 | x
CCCC(=O)Nc1ccc2nc(SCC(=O)N3CCCC3)sc2c1 | 1.1 | -7.4 | -1.9 | -1.5 | 1.3 | -2.1 | x
COC(=O)N/N=C/c1ccccc1OCCOc1ccc(OC)cc1 | -2.0 | -0.7 | 1.0 | -11.9 | -3.3 | 1.5 | x
C=CCn1c(C)cc(-c2csc(NC(=O)CCc3nc4ccccc4c(=O)[nH]3)n2)c1C | 3.7 | 6.8 | 7.4 | 51.6* | -3.9 | 0.3 | 28.3
CCN(CC(=O)NCc1ccc(Cl)cc1)C(=O)CSc1cccc(C(F)(F)F)c1 | 0.4 | -9.6 | 1.5 | -6.4 | -0.9 | 2.6 | x
